Source: paper PMC12034843 (Drug Design, Development and Therapy, 2025)
Ends that are not written are not given here.

Tests used:
MIN-6 cells = experiment: Insulin secretion of MIN-6 cells; type: cell-based; conditions: 100 nmol/L, 1 h, 8.3 mmol/L GLC and 0.8 mmol/L palmitic acid, MF density 1 T for /MF groups, n = 6
[1] = In vitro release from exosome-SPION; type: physicochemical; conditions: PBS, 37 °C, fitted with OriginPro 2021
In short: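 Test peptide loaded in SPION-decorated exosomes was placed in a dialysis bag (MWCO 80 kD) and incubated at 37 °C in PBS. Samples were withdrawn at selected intervals and peptide was quantified by reverse-phase HPLC on a C18 column. Percent release was calculated as (concentration in PBS × PBS volume) / (concentration in mother liquor × mother liquor volume) × 100%.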

[2] = Pharmacokinetic study after tail vein injection; type: in vivo; conditions: Kunming mice, 5 mg/kg, HPLC, n = 6
In short: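 Kunming mice ([…], 18–22 g) were randomised into groups of six and given 5 mg/kg by tail-vein injection, either as free peptide or as the peptide-equivalent dose in exosome-SPION form. At intervals, 20 μL of tail-vein blood was taken with heparinised micropipettes and mixed into 1 mL PBS. Samples were centrifuged at 10,000 rpm for 10 min, and peptide in the supernatant was quantified by C18 HPLC.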

HSDAVFTDNYTRLRKQVAAKKYLQSIKNKRY-NH2 (C-terminus assumed) [BAY 55-9837]
insulin secretion compared to the model group (MIN-6 cells): significantly enhance insulin secretion
first-order fitted release equation y = a × (1 – exp(−b × x)): a [1]: 53.92
time after injection at which it could not be detected in plasma [2]: 110 min
